Screening results (PubChem)
In the library only some 1.8% were active in any assay of this set; here they are far more common.
Fh CTSL1 inh: blocks F. hepatica cathepsin L1 in PFM18AAP counter-screen | recombinant F. hepatica cathepsin L1, Z-Leu-Arg-MCA fluorescence | inhibition, % at 5.96 µM | 300,000 compounds, 0.49% hits | AID 1906;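 active means inhibition above the mean of all tested compounds plus 3 SD, set per screening campaign, cut at about 17% in these data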;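 further: 0% = plate median of test compound wells and 100% = 1 µM Z-Phe-Ala-diazomethylketone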
GSTO1 counter: GSTO1 inhibition, counter-screen for RBBP9 inhibitors; P78417; recombinant GSTO1, activity-based probe fluorescence polarization; inhibition, % at 5.96 µM; 300,000 compounds, 1.1% hits; AID 1974;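 active means inhibition above the campaign mean inhibition plus 3 SD, cut at about 35% in these data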;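 further: 0% = GSTO1-1 with DMSO and 100% = wells lacking GSTO1-1 enzyme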
TDP2 inh: blocks human TDP2 phosphodiesterase activity | O95551 | recombinant TDP2, T5PNP hydrolysis, p-nitrophenol absorbance 415 nm | inhibition, % at 12.8 µM | 370,000 compounds, 0.34% hits | AID 720702;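 active means inhibition above the mean of all tested compounds plus 3 SD, set per campaign, cut at about 25% in these data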;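 further: 0% = DMSO with enzyme and 100% = buffer with substrate but no TDP2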
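Assay system: recombinant human TDP2 / Reagent: T5PNP substrate at 5 mM, a TopII-DNA adduct mimic / Measured by: epi absorbance from released p-nitrophenol / Evaluation: % inhibition relative to enzyme-containing and enzyme-free wells / Control set: enzyme-free and DMSO wells / Replicates: each compound tested once, singlicate / Schedule: enzyme reaction with compound for 2 h at 37 °C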
PAD4 FP inh: inhibitors of human PAD4; Q9UM07; recombinant PAD4, RCA probe fluorescence polarization; inhibition, % at 6.36 µM; 330,000 compounds, 0.41% hits; AID 485272;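 active means percent inhibition above a cutoff equal to the mean of all tested compounds plus 3 SD, cut at about 15% in these data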;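 further: 0% = PAD4 with RCA probe and DMSO and 100% = probe without PAD4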
Target sequence (Q9UM07 whole entry, looked up): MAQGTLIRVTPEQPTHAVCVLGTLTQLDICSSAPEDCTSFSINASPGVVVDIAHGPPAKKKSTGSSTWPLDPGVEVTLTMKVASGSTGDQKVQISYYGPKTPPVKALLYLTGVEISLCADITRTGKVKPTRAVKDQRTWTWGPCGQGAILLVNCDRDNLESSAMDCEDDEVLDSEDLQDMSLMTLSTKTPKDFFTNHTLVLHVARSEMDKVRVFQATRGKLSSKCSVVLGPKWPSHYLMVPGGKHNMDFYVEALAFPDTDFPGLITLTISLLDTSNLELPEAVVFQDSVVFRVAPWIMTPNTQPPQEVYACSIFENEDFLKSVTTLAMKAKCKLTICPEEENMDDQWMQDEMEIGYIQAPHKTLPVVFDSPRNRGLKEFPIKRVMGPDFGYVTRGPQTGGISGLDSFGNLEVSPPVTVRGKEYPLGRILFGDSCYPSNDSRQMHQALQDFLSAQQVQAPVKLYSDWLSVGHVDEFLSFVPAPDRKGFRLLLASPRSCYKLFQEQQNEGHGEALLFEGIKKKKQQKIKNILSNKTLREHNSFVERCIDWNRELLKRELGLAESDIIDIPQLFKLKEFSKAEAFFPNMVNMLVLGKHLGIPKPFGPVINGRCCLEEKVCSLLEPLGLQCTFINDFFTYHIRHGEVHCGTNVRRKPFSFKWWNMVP
Apaf1 inhib: inhibitors of human Apaf-1 apoptosome | O14727 | reconstituted apoptosome caspase-3 activity, DEVD-Rh110 fluorescence | inhibition, % at 20 µM | 330,000 compounds, 0.71% hits; active means inhibition of at least 40% at 20 µM;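 further: plate controls were DMSO wells for no effect and DEVD-CHO caspase inhibitor wells for full effect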
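Assay system – apoptosome proteins · Medium – Hepes buffer, pH 7.5 · Also added – cytochrome c with DEVD-Rh110 · Timing – 30 min compound preincubation, 50 min activation, room temperature · Detection – Rh110 fluorescence, excitation 480 nm, emission 540 nm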
PAD4 confirm: PAD4 (human) inhibition, confirmed; inhibition, % at 6.36 µM; shares compounds with PAD4 FP inh; recombinant PAD4, RCA probe fluorescence polarization; 1,200 compounds, 28% hits;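 active means mean inhibition across replicates above the hit cutoff set by the earlier primary screen, cut at about 15% in these data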;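 further: inhibitors block active-site labeling by the probe so polarization falls; 0% = PAD4 with probe and DMSO and 100% = probe without PAD4 enzyme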
An asterisk follows results filed as active; x = no result shown.

SMILES	Fh CTSL1 inh	GSTO1 counter	TDP2 inh	PAD4 FP inh	Apaf1 inhib	PAD4 confirm
O=C1NC(=O)/C(=C\c2ccc(Br)o2)S1	7	8	0	2	9	x
Cc1noc(C)c1C(=O)N1CCC(n2nnc3ncccc32)CC1	x	x	8	x	x	x
COc1ccc(C=C2C(=O)c3ccccc3C2=O)cc1O	2	9	4	-30	8	x
COc1ccc(OC(=O)c2ccncc2)cc1	-4	1	3	10	1	x
COc1ccc(C)cc1Nc1n[n+](C)c(-c2c3ccccc3cc3ccccc23)s1	1	7	2	51*	4	10
CS(=O)(=O)c1ccc(N)c(SSc2cc(S(C)(=O)=O)ccc2N)c1	-2	18	-1	45*	-12	52*
O=C(Nc1nc(=O)c2ccccc2s1)c1ccc(F)cc1	-1	2	13	16*	-8	1
COc1ccc(C2CC(=O)N3CN(Cc4ccco4)CSC3=C2C#N)cc1 (stereo not given)	0	15	3	-2	29	x
O=C(C(=O)N1CCC(CNC(=O)c2cccs2)CC1)c1cc2ccccc2o1	x	x	10	x	x	x
CC(C)(N[C@@H](Cc1ccccc1)C(=O)NCC(c1ccccc1)c1ccccc1)C(=O)NC1CCCCC1	x	x	-6	x	x	x
CCOC(=O)c1c(CSC(=N)N)n(C)c2cc(Br)c(OC(C)=O)cc12	-5	-23	-6	38*	-7	44*
CCN(Cc1ccc2c(c1)OCCO2)C(=O)CSc1nc(C)nc2sc(C)c(C)c12	x	x	-3	79*	11	-4
COc1ccc(-c2c/c(=N\c3nc(-c4ccccc4)c(C)s3)c3ccccc3o2)cc1O	9	-14	-6	33*	0	17*
C=CCOc1ccc(C2OC34CCCCC3C(C#N)(C#N)C2(C#N)C(=N)O4)cc1 (stereo not given)	1	16	x	15*	4	2
CC1CC(C)CN(C(=O)C2CCN(c3cncnc3)CC2)C1 (stereo not given)	x	x	7	x	x	x
O=C(Nc1c(-c2ccccc2)[nH][nH]c1=O)c1ccc(-c2ccccc2)cc1	x	x	6	x	x	x
Cc1cc(C)c2c3c(sc2n1)C(=O)N(c1ccccc1C)CC(=O)N3	-2	0	-2	6	-34	x
CCC1OC2(C)OC(=N)C1(C#N)C(C#N)(C#N)C2c1ccccc1 (stereo not given)	0	13	6	15*	6	-1
O=C1[C@H]2[C@@H](c3ccc(F)cc3)N3C(=O)N(c4ccccc4)C(=O)[C@@]3(Cc3ccc(Cl)cc3)[C@H]2C(=O)N1C1CCCCC1	2	3	5	22*	10	2
Cc1ccccc1S(=O)(=O)N1CCCc2nc(-c3ccc(F)cc3)ccc21	x	x	-2	x	x	x
CC(C)c1onc(C(=O)N2CCCCCC2)c1[N+](=O)[O-]	7	8	-25	-1	-2	x
CCOc1ccc(N)c(SSc2cc(OCC)ccc2N)c1	-2	23	-1	26*	18	31*
O=C(N1CCc2ccccc2C1)n1cc(C(O)(c2ccccc2)c2ccccc2)nn1	x	x	-6	x	x	x
CC(=C/c1ccco1)/C=N/N1CCN(c2ccccc2)CC1	0	1	0	20*	1	-7
C[C@@H]1CN(c2ccc(N3CCN(C(=O)OC(C)(C)C)C[C@@H]3C)cc2C#N)CCN1Cc1ccccc1	x	x	-1	x	x	x
SMILES	Fh CTSL1 inh	GSTO1 counter	TDP2 inh	PAD4 FP inh	Apaf1 inhib	PAD4 confirm
O=[N+]([O-])c1ccc(CN2CCN(c3nc4ccccc4s3)CC2)cc1	2	2	3	-4	6	x
CCn1c(SCc2ccc(C(C)(C)C)cc2)nnc1-c1ccc(C(C)(C)C)cc1	x	x	0	x	x	x
COC(=O)c1cc2c(c3c4cc(F)ccc4n(S(=O)(=O)c4ccccc4)c13)C(=O)N(Cc1ccccc1)C2	x	x	3	x	x	x
CC(=O)C1=C(C)N(Cc2ccc(Br)cc2)C(=S)NC1c1cccc(F)c1 (stereo not given)	x	x	-3	x	x	x
CC1CCN(CCC(=O)Nc2ccc(Br)cc2)CC1	-2	0	-1	-3	-11	x
Cc1c([N+](=O)[O-])cnc(Sc2ccccc2)c1[N+](=O)[O-]	4	13	-16	26*	-7	14
Cc1nnc(SCC(=O)c2ccc(Cl)cc2)n(N)c1=O	1	3	-15	26*	18	3
